High-throughput results: PubChem BioAssay, several laboratories
APP 5'UTR act: APP 5'UTR luciferase reporter activation; actives 1% (n = 190,000); SH-SY5Y APP 5'UTR luciferase reporter, luminescence; zero percent = DMSO vehicle wells; activation, % at 2 µM;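 active = activation above a set limit, based on mean plus 3 SD of controls, cut at about 140% in these data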
FLuc inhib CS: inhibits firefly luciferase, flagging false hits in luciferase inhibition screens. ATPLite firefly luciferase biochemical luminescence, 10 min. inhibition, % at 10 µM. actives 1.5% (n = 200,000);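 active = inhibition above about 50% when tested at 10 µM, limit read from the data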
Target sequence (P08659 whole entry, looked up): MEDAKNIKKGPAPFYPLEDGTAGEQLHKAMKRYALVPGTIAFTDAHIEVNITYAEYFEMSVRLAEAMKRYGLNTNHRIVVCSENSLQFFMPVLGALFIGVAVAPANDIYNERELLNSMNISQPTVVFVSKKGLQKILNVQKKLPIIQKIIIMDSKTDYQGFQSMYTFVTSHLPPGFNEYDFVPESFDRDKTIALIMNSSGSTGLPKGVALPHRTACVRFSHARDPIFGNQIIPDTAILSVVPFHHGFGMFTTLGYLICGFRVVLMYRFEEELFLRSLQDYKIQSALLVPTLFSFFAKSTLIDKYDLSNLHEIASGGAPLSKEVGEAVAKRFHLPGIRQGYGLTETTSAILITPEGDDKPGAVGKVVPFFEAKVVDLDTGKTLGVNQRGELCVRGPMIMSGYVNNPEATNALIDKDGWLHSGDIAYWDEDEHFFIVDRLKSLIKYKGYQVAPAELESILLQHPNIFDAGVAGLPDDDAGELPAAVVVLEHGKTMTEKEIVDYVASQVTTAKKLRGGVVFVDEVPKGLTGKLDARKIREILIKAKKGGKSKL
Pf gametocyte: kills late stage P. falciparum gametocytes; P. falciparum stage V gametocytes, ATP luminescence, 24 h; inhibition, % at 10.9 µM; actives 0.065% (n = 150,000);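 active = inhibition above the mean plus 3 SD of compounds within the control limits, set per campaign, cut at about 38% in these data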;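 also: 0% = DMSO wells and 100% = medium only without gametocytes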
STAT1 act: increases IFN-gamma driven STAT1 reporter signal; actives 2.6% (n = 200,000); activation (% of control), % at 5.5 µM; NIH 3T3 STAT1-luciferase reporter, luminescence; 100% = IFN-gamma alone, no compound;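 active = activation above the screen-wide mean activation plus 3 SD, cut at about 130% in these data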;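 also: raw ratio to IFN-gamma control signal so 100% means no change and 0% no light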
NF-kB neuron act: compounds increasing NF-kB expression in human neuronal cells. NF-kB reporter expression; active compounds read high. fold change at 12.5 µM. actives 1.6% (n = 190,000); in the data active = fold change above about 3.3
FLuc stim CS: affects firefly luciferase, flagging false hits in luciferase stimulation screens | AID 1027 | activation factor at 10 µM | 200,000 tested, under 10 active | ATPlite luciferase biochemical, luminescence, 10 min; 0 = ATP-free wells, 1 = DMSO control | P08659;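 active = luciferase activation factor, scaled between plate controls, of at least 2 with compound at 10 µM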
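Material: luciferase plus luciferin reagent, cell-free. Medium: PBS buffer for ATP. Also added: ATP substrate, dispensed from a 10.24 µM working solution in PBS. Doses: test compounds dosed from 2 mM stocks in 100% DMSO. Incubation: 10 min post-reagent at room temperature. Technique: light output (luminescence). Read-out basis: luminescence gain marking luciferase activators.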
Numbers without * were called inactive; . = no result given. In the library only some 3.5% were active in any assay of this set; here they are far more common.

SMILES | APP 5'UTR act | FLuc inhib CS | Pf gametocyte | STAT1 act | NF-kB neuron act | FLuc stim CS
O=C(COC(=O)c1ccc2ccccc2n1)NCc1ccccc1 | -26 | 5 | 4 | 98 | 1.2 | 0.9
COc1ccc(S(=O)(=O)Nc2cccc3c2O[C@H](CN(C)S(=O)(=O)c2ccc(F)cc2)[C@H](C)CN([C@H](C)CO)C3=O)cc1 | . | . | -14 | . | . | .
CC(NC(=O)CCCn1cc([N+](=O)[O-])cn1)c1ccccc1 (centres undefined) | -3 | -3 | 1 | 96 | 1.6 | 1
COc1ccc(-c2cn(Cc3ccc(C(=O)NCc4ccc(C)cc4)cc3)c(C(C)N)n2)cc1 (centres undefined) | . | . | 4 | . | . | .
COc1cc(OC)cc(-c2cc(NC(C)=O)n[nH]2)c1 | 0 | -2 | . | 99 | 1.4 | 1
CN1C=CC(=C2C(=O)c3ccccc3C2=O)C=C1 | 102 | 75* | . | 118 | 3.6* | 0.2
COc1ccc(/C=C2/C(=O)OCc3cc(OC)c(OC)cc32)cc1 | -82 | -2 | -1 | 97 | 1.2 | 1
O=C(N/N=C/c1ccc(OC(F)F)cc1)C1=COCCO1 | 86 | 68* | . | 118 | 2.5 | 0.3
COc1ccccc1C1=NC(c2ccc(C)cc2)N=C1C (centres undefined) | 38 | 14 | . | 135* | 2.1 | 0.9
O=C(COC(=O)C1CC1)Nc1ccc(OC(F)F)cc1 | . | 9 | 10 | 103 | 1.4 | 0.9
CCOC(=O)c1ccc(NC(=O)c2ccccc2N(C)S(=O)(=O)c2ccccc2)cc1 | -4 | -3 | 9 | 91 | 1.2 | 1
CCc1ccc2nc(N3C(=O)c4oc5ccccc5c(=O)c4C3c3ccc(OC)c(OC)c3)sc2c1 (centres undefined) | 12 | -5 | . | 101 | 1 | 1.1
Cc1nc2c(sc3nc4c(cc32)COC(C)(C)C4)c(=O)n1CC(=O)NCc1ccco1 | 5 | . | . | 131* | 2.5 | .
Cc1ccnc(NC(=O)Nc2cccc(F)c2)c1 | 198* | 31 | -19 | 138* | 8.6* | 0.7
O=C(O/N=C1/CCSc2ccccc21)c1ccccc1 | 8 | 75* | . | 105 | 1.3 | 0.3
c1c2c(cc3sc(N4CCCCC4)nc13)OCO2 | 206* | 80* | -15 | 90 | 3.8* | 0.2
CCCC(=O)Nc1cc(=O)n(C)c(=O)n1C | 35 | -3 | . | 95 | 1.6 | 1
NC(=O)N/N=C/c1cn(-c2ccccc2)nc1-c1cccs1 | 33 | 70* | 9 | 126 | 1.1 | 0.3
COc1cc(NC(=O)C/C(C)=N/NC(=O)Cc2ccccc2)c(OC)cc1Cl | 9 | -17 | . | 89 | 1.1 | 1.2
O=C(O)CCCC(=O)Nc1ccc(N=Nc2ccccc2)cc1 | 9 | 1 | 4 | 108 | 1.2 | 1
C#CCOCCOCCOCCNc1nc(N2CCN(C(=O)[C@H]([C@@H](C)CC)n3cc(CCCN=C(N)N)nn3)CC2)nc(N2CCN(C(=O)[C@H]([C@@H](C)CC)n3cc(CCC(=O)O)nn3)CC2)n1 | . | . | -33 | . | . | .
O=[N+]([O-])c1ccc2c(c1)N([O-])C1(CCCCC1)[N+]2=O | . | . | -14 | . | . | .
CC(CCc1ccccc1)NC(=O)C(=O)Nc1ccccc1 (centres undefined) | 56 | 1 | -8 | 140* | 2 | 1
CCC(C)(C)NC(=O)c1ccc2c(c1)S(=O)(=O)c1ccccc1C2=O | -1 | -1 | . | 90 | 0.71 | 1
CCCc1ccc(OC(=O)c2ccc(O)cc2Cl)cc1 | 218* | 28 | -14 | 119 | 4.3* | 0.7
SMILES | APP 5'UTR act | FLuc inhib CS | Pf gametocyte | STAT1 act | NF-kB neuron act | FLuc stim CS
CC(=O)N1CCc2cc(Br)cc(S(=O)(=O)NCC3CCCO3)c21 (centres undefined) | -2 | -4 | -9 | 93 | 1.1 | 1
COCc1ccc2oc(C(=O)O)cc2c1 | -13 | 5 | -1 | 99 | 0.89 | 1
COc1ccc2nc(NC(=O)Cc3cccs3)sc2c1 | 71 | 20 | . | 136* | 2.9 | 0.8
CC(=O)OCC(=O)[C@@]12OC3(CCCC3)O[C@@H]1C[C@H]1[C@@H]3CCC4=CC(=O)C=C[C@]4(C)[C@@]3(F)[C@@H](O)C[C@@]12C | 60 | -8 | . | 129* | 0.47 | 1.1
CCCCC(=O)Nc1nc2ccc(C(=O)OC)cc2s1 | 79 | 6 | 16 | 129* | 2.5 | 0.9
Clc1cncc(Cl)c1NNc1c2ccccc2nc2ccccc12 | 9 | 1 | 11 | 94 | 1.2 | 1
O=C(c1nn(-c2ccccc2)c(=O)c2ccccc12)N1CCN(c2ncccn2)CC1 | -6 | 2 | -21 | 94 | 0.7 | 1
O=C1c2ccccc2C(=O)C12OC2c1ccc(Cl)cc1Cl (centres undefined) | -25 | -9 | 11 | 100 | 4.1* | 1.1
COCCNc1ncnc2c1cnn2-c1ccc(Cl)cc1 | 197* | 21 | -10 | 156* | 7.4* | 0.8
Cc1cccn2cc(-c3cc4ccccc4oc3=O)nc12 | 84 | 14 | 5 | 137* | 3.9* | 0.9
CC(=O)NC1C(=O)Nc2c(C)cc(C)cc21 (centres undefined) | 8 | -1 | . | 138* | 1.1 | 1
CC(=O)Nc1c(O)nc(SCc2ccccc2C#N)[nH]c1=O | -1 | -11 | 16 | 101 | 1.2 | 1.1
O=C(NNC(=S)NC1CCCCC1)c1sc2ccccc2c1Cl | 15 | -6 | -17 | 104 | 1.5 | 1.1
O=C(CSc1nnc(-c2ccncc2)o1)N1CCCC1 | 26 | -4 | . | 100 | 0.94 | 1
COC(=O)Cn1c(C)nc2c(sc3nc(C)cc(C)c32)c1=O | 24 | 26 | . | 141* | 3 | 0.7
CCCNC(=O)c1cc(-c2ccco2)on1 | 50 | 16 | -5 | 120 | 4.9* | 0.8
Cc1ccc(/C=N/n2c(-c3cccs3)n[nH]c2=S)cc1 | 5 | -5 | -31 | 98 | 4.1* | 1.1
Cc1ccc(OCc2nnnn2-c2ccccc2)cc1 | 18 | -8 | -14 | 108 | 1.1 | 1.1
O=[N+]([O-])c1cc(O)c2ncccc2c1 | -29 | -1 | -20 | 97 | 5.8* | 1
O=C(CCSc1ccc(Cl)cc1)N1CCCCCC1 | 38 | 0 | . | 132* | 2.3 | 1
O=C(Nc1ccc(N2CCN(C(=O)c3ccc(Cl)cc3)CC2)cc1)c1ccc([N+](=O)[O-])o1 | -96 | -3 | 12 | 139* | 0.15 | 1
C=CCN1C(=O)C(CC(=O)NCC)SC1=Nc1ccccc1OC (centres undefined) | . | . | -7 | . | . | .
N#Cc1c(NC(=O)c2cccnc2)sc2c1CCC2 | 1 | 54* | . | 101 | 1.9 | 0.5
COc1ccc(N(CCCN2C(=O)c3cccc4cccc(c34)C2=O)C(=O)c2ccncc2)cc1 | 4 | -5 | . | 130* | 0.9 | 1
COc1cc(CN2CCCC(CO)(Cc3ccccc3C)C2)cc2c1OCO2 (centres undefined) | 8 | -3 | 8 | 81 | 1.2 | 1
Cc1ccc(C(=O)N2CC(C)OC(C)C2)cc1[N+](=O)[O-] (centres undefined) | -11 | -5 | -4 | 101 | 1.2 | 1
O=c1oc2cc(OCc3c(F)cccc3Cl)ccc2cc1-c1ccccn1 | -4 | . | . | 112 | 1.4 | .
O=C1N=C(N2CCOCC2)S/C1=C1\C(=O)N(Cc2ccccc2)c2ccc(Br)cc21 | . | -2 | . | . | . | 1
CCN=C1NN=C(c2c[nH]c3ccccc23)CS1 | 162* | 43 | 16 | 125 | . | 0.6
Cc1ccc(-c2nnc(-c3cccc(Br)c3)o2)cc1 | 109 | 23 | . | 122 | 3.7* | 0.8
